# Source: the RNAGym collection of RNA variant scans (doi:10.1126/science.aae0568)
# Fewer inactive variants are shown than the library holds.
# B1: tRNA (parent)
# chain: GUUCCGUUGGCGUAAUGGUAACGCGUCUCCCUCCUAAGGAGAAGACUGCGGGUUCGAGUCCCGUACGGAACG
# Variants of: B1
# Experiment: yeast fitness relative to wild type (ratio to wild type); higher = fitter; tRNA-Arg(CCU), competitive growth, 37 C, YPD
# Method in brief: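 Variants of the tRNA-Arg(CCU) gene, chemically synthesised with a 3% per-site mutation rate at 69 sites, were placed at the native genomic locus in Saccharomyces cerevisiae. The pooled strains were competed in YPD at 37°C for 24 hours in six parallel replicates. Gene amplicons from the start population and from each end population were read by 100-nucleotide paired-end sequencing. Darwinian fitness relative to wild type came from changes in genotype frequencies; genotypes needed ≥ 100 starting reads, and estimates < 0.5 were set to 0.5.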
row,Variant,yeast fitness
1,GUUCCGUUGGCGUAAUGGUCACGCGUCUCCGUCCUGAGGAGAAGACUGCGGGUUCGAGUCCCGUACGGAACG,0.764
2,GUUCCGUUGGCGUAAUGGUAGCGCGUCUCCCUCCUAAGGAGAAGACUGCCGCUUCGAGUCCCGUACGGAACG,≤ 0.5
3,GUUCCGUUGGCGUAAUGGUAACGCGUCUCCCUCCUAUGGAGAAGACUGCGGGUUCGAGUCCCCUACGGAACG,0.591
4,GUUCCGUUGGCGUAAUGGUAACGCGUCUCCCUCCUAAGGAGAAGACUACGAGUUCGAGUCCCGUACGGUACG,0.755
5,GUUCCGUUAGUGUAAUGGUAACGCGUCUCCCUCCUAAGGAGAAGACUACGGGUUCGAGUCCCGUACGGAACG,0.715
6,GUUCCGUUGGCGUAAUGGUAACGCGUCUCCCUCCUAAGGAGAAGACUGCGGGUUCGCGUCCUGUACGGAACG,0.565
7,GCUCCGUUGGCGUAAUGGUUACGCGUCUCCCUCCUAAGGAGAAGACUGCGGGUUCGAGUCCCGUACGGAACG,0.91
8,GUUCCGUUGGCGUAAUGGUAACGGGUCUCCCUCCUAAGGGGAAGACUGCCGGUUCGAGUCCCGUACGGAACG,0.599
9,GUUCCGUUGGCGUGAUGGUAACGCGUCUCCCUCUUAAGGAGAAGACUGCGGAUUCGAGUCCCGUAUGGAUCG,≤ 0.5
10,GUUCCGUUGGCGUAAUGGCAACGCGUCUCCCUCCUAAGGAGAAGACUGCGGGUUCGAGUCCAGUACGGAACG,0.713
11,GUUCGGUUGGAGUAGUGAUAACGCGUCUCGCUCCUAAGGAGAAGACUGCGGGUUCGAGUCCCGUACGGAACG,0.587
12,GUUCCGUUGGCGUAACGGUAUCGCGUCUCCGUCCUAAGGAGAAGACUGCGGGUUCGAGUCCCGUACGGAACG,0.537
13,GUUCCGUUGGCGUAAUGGUAACGGAUCUCGCUCCUAAGGAGAAGACUGCGGGUUCGAGUCCCGUACGGAACG,≤ 0.5
14,GUUCCGUUGGCAUAAUGGUAACGCGUCUCCCUCCUAAGGAGAAGACUGCGGGUUCGAGUCCCGUACGGAGCG,1.02
15,GUUCCGUUGGCGUAAUGGUAACGCGUCUCCCUCCUAAGGAGAAGACUGCGGAUUCGGGUCCCGUACGGAACG,0.852
16,GCUCCAUUGGCGUAAUGGUAACGCGUCUCCCUCCUAAGGAGAAGACUGCGGGUUCGUGUCCUGUACGGAACG,≤ 0.5
17,GUCCCGUUGGUGUAAUGGUAACGCGUGUCCCUCCUAAGGAGAAGACUGCGGAUUCGAGUCCCGUACGGAACG,≤ 0.5
18,GUUCCGCUGGCGUAAUGGUAACGCGUCUCCGUCCUAAGGAAAAGACUGCGGCUUCGAGUUCGGUAGGGAACG,≤ 0.5
19,GUUCCGUUGGCGUAAUGGUAACGCAUCUCCCACCUAAGGAGAAGACUGCGGGAUCGAGUCCCGUACGGACCG,≤ 0.5

row,Variant,yeast fitness
1,GUUCCGUUGGCGUAAUGGUUACGCGUCUGCCUCCUAAGGAGAAGACCGGGGGUUCGAGUCCCCUACGGAACG,≤ 0.5
2,GUUCAGUUGGCGAAAUGGUGACGCGUCUCCCUCCUAAGGAGCAGACUGCGGGUUCGAGCCCCGUACGGAACG,≤ 0.5
3,GUUCUGUUGGCGUUAUGGUAACGCGUCUCCCUCCUAAGGAGAAGAUUGCGGCUUCGAGUCCCGUACGGUACG,≤ 0.5
4,GUCUCGUUGGCGUAGUGGUAACGCGACUCCCACCUAAGGAGAAGACUGCGGGUUCGAGUCCCGUACGGAACG,0.571
5,GUUCCGUUGGCGUAAUGGUAACGCGUCUGCCUCCUAAGGAGAAGACUACGGGUUCGAGUCCCGUACCGAACG,≤ 0.5
6,GUUUCGUUGGCGUAUUGGUAACGCGUCUCCCUCCUAAGGAGAAGACUGCGGGUUCGAGUCCCGUACGGAACG,0.89
7,GUUCCGUUGGCGUAAUGGUAACGCGUCUCCGGCCUAUGGAGAAGACUGCGGGUUCGAGUCCCGUUCGGAACG,≤ 0.5
8,GUUCCGUUGGCGUAAUGGUAACGCCACUCCCUCCUAAGGAGAAGACUGCGGGUUCGAGUCACGUACGGAACG,≤ 0.5
9,GUUCCGUUGGCGUAAUGAUAAAGCGUCUCCCUCCUACGGACAAGACUGCGGGUUGGAGUCCCGAACGGAACG,≤ 0.5
10,GUUCCGUUGGCGUAAUGGUAACGCGUAUCCAUCCUAAGGAGAAGACUGCGGGUUCGAGUCCCGUACGGAACG,0.758
11,GUUCCGUUGGUGUAAUGGUAACGCGUCUCCCUCCUAAGGAGAAGACUGCGGGUUCGAGUGCCGUACGGAACG,0.607
12,GUUCCCUUGGCGUAAUGGUAACGCGUCUACCUCCUAAGGAGAAGACUGCGGGUUCGAGUCCCGUACGGAACG,0.667
13,GUUCCGUUGGCCUAAUGGUAACGCAUCUCCCUCCUAAGGAGAAGACUGUGGGUUCGAGUCCCGUACGGAACG,0.67
14,GUUCCGUUGGCGUAAUGGUAACGCGUCUUCCUCCUAAGGAGAACACUGCGGGUUCGAGUACCGUACGGAACG,≤ 0.5
15,GUUCCGUUGGCGUAAUGGUAACGCGUCUCCUUCCUAAGAAGAAGCCUGCGGGUUCGAGUCCCGUACGGAACG,0.677
16,GUUCCGUUGGCGUAAUGGUAACGCGUCUGCCUCCACAGGAGAAGACUGCGGGUUCGAGUCCCGUACGGAACG,≤ 0.5
17,GUUCCGUUGGCGUAAUGGUAGCGCGUCUCCCUCCUAAGGGGUAGACUGCGGGUUCGAGGCCCGUACGGAACG,≤ 0.5
18,GUUCCGUUGGCGUAAUGGUAACGCGUCUCCCUCCUAAGGAGAAGACUGCGGGUUCGAGUCCGGUACGGGACG,0.819
19,GUUCCGUUGGCGUAAUGGUAACGCGUUUCCCUCCUAAGGAGAAGACUGGGGGUUCGAGUCCCGUACGGUACG,0.542
